In one assay the target is PDIA1 (Homo sapiens, UniProt P07237). Description: PDI reductase assay. Type of assay: biochemical.
Sequence of PDIA1 (P07237 18-508): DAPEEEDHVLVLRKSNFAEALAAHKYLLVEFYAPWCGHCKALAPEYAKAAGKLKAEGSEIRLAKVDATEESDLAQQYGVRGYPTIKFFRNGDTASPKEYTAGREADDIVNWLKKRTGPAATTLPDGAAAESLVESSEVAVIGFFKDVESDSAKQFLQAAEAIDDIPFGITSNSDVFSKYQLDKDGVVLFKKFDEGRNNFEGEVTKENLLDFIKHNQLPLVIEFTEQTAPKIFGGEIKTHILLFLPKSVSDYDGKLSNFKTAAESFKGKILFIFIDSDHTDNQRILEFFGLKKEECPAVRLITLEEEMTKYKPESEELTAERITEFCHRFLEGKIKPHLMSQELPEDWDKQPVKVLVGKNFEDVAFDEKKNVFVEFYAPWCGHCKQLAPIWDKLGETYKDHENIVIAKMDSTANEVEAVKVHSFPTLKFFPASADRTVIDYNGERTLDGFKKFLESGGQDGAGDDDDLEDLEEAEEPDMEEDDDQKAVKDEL
Conditions: not given
Turning to `COc1cccc(C(c2ccc3cccnc3c2O)N2CCOCC2)c1OC` (centres unmarked) [5a, 7-((2,3-Dimethoxyphenyl)(morpholino)methyl)quinolin-8-ol], the “PDI inhibition in the PDI reductase assay (in words)” value is “submicromolar IC50 values”.

Consider `Oc1c(C(c2ccc(F)cc2)N2CCCCC2)ccc2cccnc12` (centres unmarked) [5b, 7-((4-Fluorophenyl)(piperidin-1-yl)methyl)quinolin-8-ol], for which the “PDI inhibition in the PDI reductase assay (in words)” value is given as “submicromolar IC50 values”.

Regarding `Oc1c(C(c2ccc(F)cc2)N2CCCCC2)ccc2c1CCC2` (centres unmarked) [5k, 5-((4-Fluorophenyl)(piperidin-1-yl)methyl)-2,3-dihydro-1H-inden-4-ol], the “PDI inhibition in the PDI reductase assay (in words)” value was “complete loss of the potency”.

Consider `CN(C)c1cccc(C(c2ccc(F)cc2)N2CCCCC2)c1O` (centres unmarked) [5l, 2-(Dimethylamino)-6-((4-fluorophenyl)(piperidin-1-yl)methyl)phenol], for which the “PDI inhibition in the PDI reductase assay (in words)” value was “lost activity”.

`Oc1cc2c(cc1C(c1ccc(F)cc1)N1CCCCC1)NCC2` (centres unmarked) [6d, 6-((4-Fluorophenyl)(piperidin-1-yl)methyl)indolin-5-ol]: the “PDI inhibition in the PDI reductase assay (in words)” value is “moderate loss of activity”.

As to `COc1c(C(c2ccc(F)cc2)N2CCCCC2)ccc2ccoc12` (centres unmarked) [compound 8, 1-((4-Fluorophenyl)(7-methoxybenzofuran-6-yl)methyl)piperidine], the “PDI inhibition in the PDI reductase assay (in words)” value is on record as “lost activity”.

For the compound `Oc1cc2c(cc1C(c1ccccc1)C1CCCCC1)OCO2` (centres unmarked) [compound 13, 6-(Cyclohexyl(phenyl)methyl)benzo[d][1,3]dioxol-5-ol], the “PDI inhibition in the PDI reductase assay (in words)” value is “abolished its PDI inhibition”.

The test system of a further assay is U−87 MG cells. Description: MTT growth inhibition assay in U-87 MG cells. The conditions noted are these: Homo sapiens, read-out: MTT (% inhibition at 30 μM). Type of assay: cell-based. The method in brief:
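Cells were grown at 37 °C, 5% CO₂ in 10% FBS medium: DMEM for U-87 MG, RPMI-1640 for A-172. Duplicate wells of 3000–5000 cells were attached overnight, then exposed to 30 μM test compound for 72 h. MTT (3 mg/mL) was added for 4 h at 37 °C and formazan dissolved in DMSO before reading A570. Inhibition (%) = [1−(At−Ab)/(Ac−Ab)]×100.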
Background: Tetrazolium dyes change colour on reduction, which living cells bring about.
For orientation: inhibition means the relative decrease from the control value, in per cent. In the case of `Oc1c(C(c2ccc(F)cc2)N2CCCCC2)ccc2cncnc12` (centres unmarked) [5c, 7-((4-Fluorophenyl)(piperidin-1-yl)methyl)quinazolin-8-ol], the inhibition at 30 µM was determined as 32%.

Turning to `Oc1c(C(c2ccc(F)cc2)N2CCCCC2)ccc2nccnc12` (centres unmarked) [5e, 6-((4-Fluorophenyl)(piperidin-1-yl)methyl)quinoxalin-5-ol], the inhibition at 30 µM was found to be 0%.

With `Oc1c(C(c2ccc(F)cc2)N2CCCCC2)ccc2scnc12` (centres unmarked) [5f, 5-((4-Fluorophenyl)(piperidin-1-yl)methyl)benzo[d]thiazol-4-ol], the inhibition at 30 µM stood at 0%.

Regarding `Oc1c(C(c2ccc(F)cc2)N2CCCCC2)ccc2ccoc12` (centres unmarked) [5g, 6-((4-Fluorophenyl)(piperidin-1-yl)methyl)benzofuran-7-ol], the inhibition at 30 µM was found to be 0%.

With `Oc1c(C(c2ccc(F)cc2)N2CCCCC2)ccc2c1OCCO2` (centres unmarked) [5h, 6-((4-Fluorophenyl)(piperidin-1-yl)methyl)-2,3-dihydrobenzo[b][1,4]dioxin-5-ol], the inhibition at 30 µM was 0%.

Turning to `Oc1c(C(c2ccc(F)cc2)N2CCCCC2)ccc2c1OCO2` (centres unmarked) [5i, 5-((4-Fluorophenyl)(piperidin-1-yl)methyl)benzo[d][1,3]dioxol-4-ol], the inhibition at 30 µM stood at 0%.

In the case of `Oc1c(C(c2ccc(F)cc2)N2CCCCC2)ccc2cnccc12` (centres unmarked) [5j, 6-((4-Fluorophenyl)(piperidin-1-yl)methyl)isoquinolin-5-ol], the inhibition at 30 µM is 0%.

Regarding `CN(C)c1cccc(C(c2ccc(F)cc2)N2CCCCC2)c1O` (centres unmarked) [5l, 2-(Dimethylamino)-6-((4-fluorophenyl)(piperidin-1-yl)methyl)phenol], the inhibition at 30 µM was determined as 0%.

For `CC(=O)c1cc2ccc(C(c3ccc(F)cc3)N3CCCCC3)c(O)c2o1` (centres unmarked) [5m, 1-(6-((4-Fluorophenyl)(piperidin-1-yl)methyl)-7-hydroxybenzofuran-2-yl)ethanone], the inhibition at 30 µM amounted to 0%.

In the case of `Oc1cc(F)ccc1C(c1ccc2ccoc2c1O)N1CCCCC1` (centres unmarked) [5n, 6-((4-Fluoro-2-hydroxyphenyl)(piperidin-1-yl)methyl)benzofuran-7-ol], the inhibition at 30 µM was found to be 0%.

With `Oc1c(C(c2ccc3c(c2)CCC3)N2CCCCC2)ccc2ccoc12` (centres unmarked) [5o, 6-((2,3-Dihydro-1H-inden-5-yl)(piperidin-1-yl)methyl)benzofuran-7-ol], the inhibition at 30 µM stood at 5%.

As for `Oc1c(C(c2ccc3c(c2)OC(F)(F)O3)N2CCCCC2)ccc2ccoc12` (centres unmarked) [5q, 6-((2,2-Difluorobenzo[d][1,3]dioxol-5-yl)(piperidin-1-yl)methyl)benzofuran-7-ol], the inhibition at 30 µM was 9%.

`Oc1c(C(c2ccc(C(F)(F)F)cc2)N2CCCCC2)ccc2ccoc12` (centres unmarked) [5r, 6-(Piperidin-1-yl(4-(trifluoromethyl)phenyl)methyl)benzofuran-7-ol]: the inhibition at 30 µM came out at 5%.

As for `Oc1cc2c(cc1C(c1ccc(F)cc1)N1CCCCC1)OCCO2` (centres unmarked) [6c, 7-((4-Fluorophenyl)(piperidin-1-yl)methyl)-2,3-dihydrobenzo[b][1,4]dioxin-6-ol], the inhibition at 30 µM turned out to be 1%.

Take `Oc1cc2c(cc1C(c1ccc(F)cc1)N1CCCCC1)NCC2` (centres unmarked) [6d, 6-((4-Fluorophenyl)(piperidin-1-yl)methyl)indolin-5-ol]: the inhibition at 30 µM turned out to be 0%.

As to `COc1cccc(C(c2cc3c(cc2O)OC(F)(F)O3)N2CCOCC2)c1OC` (centres unmarked) [6e, 6-((2,3-Dimethoxyphenyl)(morpholino)methyl)-2,2-difluorobenzo[d][1,3]dioxol-5-ol], the inhibition at 30 µM was 40%.

Turning to `Oc1ccc2ncccc2c1C(c1ccc(F)cc1)N1CCCCC1` (centres unmarked) [7a, 5-((4-Fluorophenyl)(piperidin-1-yl)methyl)quinolin-6-ol], the inhibition at 30 µM was 10%.

Consider `Oc1ccc2scnc2c1C(c1ccc(F)cc1)N1CCCCC1` (centres unmarked) [7b, 4-((4-Fluorophenyl)(piperidin-1-yl)methyl)benzo[d]thiazol-5-ol], for which the inhibition at 30 µM was determined as 1%.

Take `Oc1ccc2nccnc2c1C(c1ccc(F)cc1)N1CCCCC1` (centres unmarked) [7c, 5-((4-Fluorophenyl)(piperidin-1-yl)methyl)quinoxalin-6-ol]: the inhibition at 30 µM was determined as 0%.

Turning to `Oc1ccc2ccncc2c1C(c1ccc(F)cc1)N1CCCCC1` (centres unmarked) [7d, 8-((4-Fluorophenyl)(piperidin-1-yl)methyl)isoquinolin-7-ol], the inhibition at 30 µM stood at 0%.

On to `Oc1ccc2cnccc2c1C(c1ccc(F)cc1)N1CCCCC1` (centres unmarked) [7e, 5-((4-Fluorophenyl)(piperidin-1-yl)methyl)isoquinolin-6-ol], for which the inhibition at 30 µM was 0%.

For `Oc1ccc2[nH]ccc2c1C(c1ccc(F)cc1)N1CCCCC1` (centres unmarked) [7f, 4-((4-Fluorophenyl)(piperidin-1-yl)methyl)-1H-indol-5-ol], the inhibition at 30 µM came out at 0%.

As to `Oc1ccc2[nH]ncc2c1C(c1ccc(F)cc1)N1CCCCC1` (centres unmarked) [7g, 4-((4-Fluorophenyl)(piperidin-1-yl)methyl)-1H-indazol-5-ol], the inhibition at 30 µM was 87%.

Regarding `Oc1ccc2[nH]ncc2c1C(c1ccc(C(F)(F)F)cc1)N1CCCCC1` (centres unmarked) [7h, 4-(Piperidin-1-yl(4-(trifluoromethyl)phenyl)methyl)-1H-indazol-5-ol], the inhibition at 30 µM worked out at 0%.

Consider `O=[N+]([O-])c1ccc(C(c2c(O)ccc3[nH]ncc23)N2CCCCC2)cc1` (centres unmarked) [7i, 4-((4-Nitrophenyl)(piperidin-1-yl)methyl)-1H-indazol-5-ol], for which the inhibition at 30 µM came out at 0%.

For the compound `Oc1ccc2[nH]ncc2c1C(c1ccc(-c2nccs2)cc1)N1CCCCC1` (centres unmarked) [7j, 4-(Piperidin-1-yl(4-(thiazol-2-yl)phenyl)methyl)-1H-indazol-5-ol], the inhibition at 30 µM was found to be 0%.

Regarding `Oc1ccc2[nH]ncc2c1C(c1ccc(-n2cccc2)cc1)N1CCCCC1` (centres unmarked) [7k, 4-((4-(1H-Pyrrol-1-yl)phenyl)(piperidin-1-yl)methyl)-1H-indazol-5-ol], the inhibition at 30 µM was determined as 0%.

For `Oc1ccc2[nH]ncc2c1C(c1ccc(-c2cncnc2)cc1)N1CCCCC1` (centres unmarked) [7l, 4-(Piperidin-1-yl(4-(pyrimidin-5-yl)phenyl)methyl)-1H-indazol-5-ol], the inhibition at 30 µM was found to be 0%.

The values are drawn from article PMC8103808 (Journal of medicinal chemistry, 2020).
